Values joined by “and” are separate entries in the source; they are usually repeats but may differ in a detail not shown here. Identical values can stand only once.
Columns and labels:
[1] = biological target: T1, Nitric oxide synthase 3 (Bos taurus, UniProt P29473); experiment: Inhibitory activity against endothelial nitric oxide synthase (eNOS)
T1 sequence (P29473 whole entry): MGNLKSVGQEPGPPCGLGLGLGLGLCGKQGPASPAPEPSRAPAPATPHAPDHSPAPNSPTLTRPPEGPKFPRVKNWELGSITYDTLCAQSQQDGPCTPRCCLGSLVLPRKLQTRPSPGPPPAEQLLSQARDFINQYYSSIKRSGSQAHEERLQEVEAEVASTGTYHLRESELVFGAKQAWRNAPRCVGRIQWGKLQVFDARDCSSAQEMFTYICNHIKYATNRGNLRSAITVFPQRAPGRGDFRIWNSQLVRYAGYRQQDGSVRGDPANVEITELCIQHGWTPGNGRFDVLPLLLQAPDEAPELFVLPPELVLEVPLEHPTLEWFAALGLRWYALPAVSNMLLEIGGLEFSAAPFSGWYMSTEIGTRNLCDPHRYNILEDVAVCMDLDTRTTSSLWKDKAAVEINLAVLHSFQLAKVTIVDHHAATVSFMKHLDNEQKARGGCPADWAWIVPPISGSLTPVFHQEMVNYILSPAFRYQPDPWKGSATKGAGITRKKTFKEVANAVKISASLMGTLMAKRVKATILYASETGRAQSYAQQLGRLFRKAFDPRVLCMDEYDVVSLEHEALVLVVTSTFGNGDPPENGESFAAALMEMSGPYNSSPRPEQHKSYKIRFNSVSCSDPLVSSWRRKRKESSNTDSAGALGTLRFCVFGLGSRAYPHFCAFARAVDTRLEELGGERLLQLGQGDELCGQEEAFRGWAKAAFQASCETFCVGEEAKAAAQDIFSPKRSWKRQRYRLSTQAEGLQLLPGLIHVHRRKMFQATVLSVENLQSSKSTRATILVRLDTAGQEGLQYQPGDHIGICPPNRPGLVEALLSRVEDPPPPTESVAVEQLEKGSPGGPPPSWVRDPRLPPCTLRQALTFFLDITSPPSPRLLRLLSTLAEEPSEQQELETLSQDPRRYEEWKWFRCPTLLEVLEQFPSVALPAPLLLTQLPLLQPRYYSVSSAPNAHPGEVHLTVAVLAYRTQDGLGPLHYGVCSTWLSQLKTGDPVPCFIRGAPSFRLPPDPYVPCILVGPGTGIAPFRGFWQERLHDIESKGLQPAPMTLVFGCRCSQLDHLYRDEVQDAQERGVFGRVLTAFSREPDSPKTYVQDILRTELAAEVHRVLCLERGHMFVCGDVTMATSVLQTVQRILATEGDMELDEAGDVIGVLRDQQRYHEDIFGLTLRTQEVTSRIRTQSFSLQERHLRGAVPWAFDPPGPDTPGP

[2] = biological target: T2, Nitric oxide synthase 1 (Rattus norvegicus, UniProt P29476); experiment: Inhibitory activity against neuronal nitric oxide synthase (nNOS)
T2 sequence (P29476 whole entry): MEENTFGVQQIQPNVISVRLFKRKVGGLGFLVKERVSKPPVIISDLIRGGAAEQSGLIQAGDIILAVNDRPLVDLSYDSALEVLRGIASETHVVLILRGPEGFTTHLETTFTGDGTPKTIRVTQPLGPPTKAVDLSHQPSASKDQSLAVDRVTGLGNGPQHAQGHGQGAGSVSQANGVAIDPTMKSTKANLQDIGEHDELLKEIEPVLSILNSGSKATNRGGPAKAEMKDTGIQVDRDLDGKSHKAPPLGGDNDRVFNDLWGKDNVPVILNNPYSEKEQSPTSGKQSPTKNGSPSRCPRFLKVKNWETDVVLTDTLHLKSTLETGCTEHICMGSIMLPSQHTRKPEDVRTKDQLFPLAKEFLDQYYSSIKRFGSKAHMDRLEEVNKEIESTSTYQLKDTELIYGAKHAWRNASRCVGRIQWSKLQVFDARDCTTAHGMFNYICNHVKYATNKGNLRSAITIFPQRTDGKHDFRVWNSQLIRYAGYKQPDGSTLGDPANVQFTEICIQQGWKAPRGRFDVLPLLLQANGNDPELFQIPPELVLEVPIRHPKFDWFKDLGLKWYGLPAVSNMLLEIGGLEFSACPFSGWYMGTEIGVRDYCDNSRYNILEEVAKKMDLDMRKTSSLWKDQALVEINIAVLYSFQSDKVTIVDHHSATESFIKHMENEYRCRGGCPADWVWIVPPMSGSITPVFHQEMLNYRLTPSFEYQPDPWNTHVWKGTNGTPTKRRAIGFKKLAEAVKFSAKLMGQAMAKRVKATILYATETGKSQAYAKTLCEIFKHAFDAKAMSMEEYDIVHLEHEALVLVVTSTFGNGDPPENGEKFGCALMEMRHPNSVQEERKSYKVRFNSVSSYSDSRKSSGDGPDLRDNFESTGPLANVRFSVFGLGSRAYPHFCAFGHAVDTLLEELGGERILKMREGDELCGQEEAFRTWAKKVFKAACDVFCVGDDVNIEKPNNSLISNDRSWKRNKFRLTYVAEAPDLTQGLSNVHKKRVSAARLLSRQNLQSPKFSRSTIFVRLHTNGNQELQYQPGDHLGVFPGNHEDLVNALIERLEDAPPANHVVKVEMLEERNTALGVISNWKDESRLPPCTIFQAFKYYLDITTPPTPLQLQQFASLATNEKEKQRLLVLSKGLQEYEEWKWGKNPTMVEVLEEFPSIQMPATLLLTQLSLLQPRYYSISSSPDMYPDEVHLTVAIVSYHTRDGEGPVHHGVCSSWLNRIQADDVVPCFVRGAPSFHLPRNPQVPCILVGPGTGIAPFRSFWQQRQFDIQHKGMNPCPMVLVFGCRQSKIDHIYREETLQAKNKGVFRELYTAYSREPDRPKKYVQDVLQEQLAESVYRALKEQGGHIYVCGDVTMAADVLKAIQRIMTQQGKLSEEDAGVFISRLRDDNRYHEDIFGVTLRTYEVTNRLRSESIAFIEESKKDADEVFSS

[3] = biological target: T3, Nitric oxide synthase, inducible (Mus musculus) (UniProt P29477); experiment: Inhibitory activity against inducible nitric oxide synthase (iNOS) at 100 uM; design: scale not given: the % may be the effect or the level left
T3 sequence (whole entry): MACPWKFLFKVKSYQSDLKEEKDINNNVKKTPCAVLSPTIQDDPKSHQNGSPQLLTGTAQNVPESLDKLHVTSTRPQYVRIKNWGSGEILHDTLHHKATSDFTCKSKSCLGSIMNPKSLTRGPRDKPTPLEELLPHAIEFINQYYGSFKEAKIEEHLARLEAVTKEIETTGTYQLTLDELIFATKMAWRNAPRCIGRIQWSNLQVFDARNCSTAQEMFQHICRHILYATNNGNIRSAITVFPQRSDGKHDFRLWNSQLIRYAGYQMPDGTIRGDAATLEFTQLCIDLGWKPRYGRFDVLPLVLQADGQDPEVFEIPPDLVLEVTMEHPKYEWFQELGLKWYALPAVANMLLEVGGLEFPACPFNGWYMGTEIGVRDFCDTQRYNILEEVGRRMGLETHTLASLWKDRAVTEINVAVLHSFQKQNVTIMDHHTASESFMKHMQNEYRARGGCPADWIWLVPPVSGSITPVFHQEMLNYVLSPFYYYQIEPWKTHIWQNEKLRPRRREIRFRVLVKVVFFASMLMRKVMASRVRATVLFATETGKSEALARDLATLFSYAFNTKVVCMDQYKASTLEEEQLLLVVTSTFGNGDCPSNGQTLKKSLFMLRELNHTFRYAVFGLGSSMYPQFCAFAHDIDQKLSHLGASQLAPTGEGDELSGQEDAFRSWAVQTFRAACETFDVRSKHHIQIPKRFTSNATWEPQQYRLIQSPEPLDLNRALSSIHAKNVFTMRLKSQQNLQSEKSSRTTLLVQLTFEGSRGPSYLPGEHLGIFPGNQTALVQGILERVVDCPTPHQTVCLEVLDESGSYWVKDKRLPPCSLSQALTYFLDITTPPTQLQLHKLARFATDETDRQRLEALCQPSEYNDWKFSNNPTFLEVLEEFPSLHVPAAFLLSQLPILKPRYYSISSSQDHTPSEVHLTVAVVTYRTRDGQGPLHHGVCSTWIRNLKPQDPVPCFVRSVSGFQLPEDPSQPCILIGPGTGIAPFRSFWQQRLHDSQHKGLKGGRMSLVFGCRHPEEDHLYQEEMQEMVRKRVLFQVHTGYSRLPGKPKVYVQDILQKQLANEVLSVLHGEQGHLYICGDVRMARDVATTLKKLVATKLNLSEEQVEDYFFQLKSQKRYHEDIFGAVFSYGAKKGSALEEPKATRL
Method in brief: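 Single-point screen against murine macrophage iNOS: enzyme residual activity measured at 100 μM inhibitor. NO formation monitored by hemoglobin capture assay with a UV/vis spectrophotometer.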

[4] = biological target: T4, Nitric oxide synthase, inducible (Mus musculus, UniProt P29477); experiment: Inhibitory activity against inducible nitric oxide synthase (iNOS)
T4 sequence (P29477 whole entry): T3 sequence (whole entry)

[5] = biological target: T4, Nitric oxide synthase, inducible
[6] = biological target: T2, Nitric oxide synthase 1; experiment: Binding affinity towards neuronal nitric oxide synthase (nNOS)
[7] = biological target: T2, Nitric oxide synthase 1; experiment: Inhibitory activity against neuronal nitric oxide synthase (nNOS); Range is 50-100 uM

| SMILES | IC50 [1] | IC50 [2] [µM] | Activity [3] [%] | IC50 [7] [µM] | also measured |
| --- | --- | --- | --- | --- | --- |
| NC(=O)[C@@H]1C[C@@H](N)CN1C(=O)[C@@H](N)CCC/N=C(\N)N[N+](=O)[O-] | > 100 µM | ~100 | – | – | – |
| NC(=O)[C@@H]1C[C@@H](NC(=O)C(F)(F)F)CN1C(=O)[C@@H](N)CCC/N=C(\N)N[N+](=O)[O-] | > 100 µM | ~100 | – | – | – |
| N=C(NCCC[C@@H](N)C(=O)NC1CNC(C(N)=O)C1)N[N+](=O)[O-] (single isomer, unassigned) | – | – | 96 | – | – |
| NC(=O)[C@@H]1C[C@@H](NC(=O)[C@@H](N)CCC/N=C(\N)N[N+](=O)[O-])CN1 | – | 0.64 | 10 | – | IC50 [4]: 65 µM; Ki [5]: 29 µM |
| N=C(NCCC[C@H](N)C(=O)NC1CNC(C(N)=O)C1)N[N+](=O)[O-] (single isomer, unassigned) | – | 9.6 | 78 | – | IC50 [4]: 441 µM; Ki [6]: 1.1 µM; Ki [5]: 199 µM |
| N=C(NCCC[C@H](N)C(=O)N[C@H]1CNC(C(N)=O)C1)N[N+](=O)[O-] (single isomer, unassigned) | – | – | 94 | – | – |
| CC(=N)Nc1cccc(CN)c1 | 0.48 µM and 1.1 µM | 0.011 | – | – | – |
| N=C(NCCC[C@H](NC(=O)[C@H]1CC(N)CN1)C(N)=O)N[N+](=O)[O-] (single isomer, unassigned; cis) | > 100 µM | – | – | < 100 | – |
| NC(=O)[C@@H]1C[C@@H](NC(=O)[C@H](N)CCC/N=C(\N)N[N+](=O)[O-])CN1 | – | – | 97 | – | – |
| NC(=O)[C@@H]1C[C@H](NC(=O)[C@H](N)CCC/N=C(\N)N[N+](=O)[O-])CN1 | – | – | 96 | – | – |
| [N-]=[N+]=N[C@H]1CNC(C(=O)N[C@H](CCCNC(=N)N[N+](=O)[O-])C(N)=O)C1 (single isomer, unassigned) | > 100 µM | – | – | < 100 | – |
| [N-]=[N+]=N[C@H]1CNC(C(=O)N[C@@H](CCC/N=C(\N)N[N+](=O)[O-])C(N)=O)C1 (single isomer, unassigned) | > 100 µM | – | – | < 100 | – |
| N=C(NCCC[C@@H](N)C(=O)N[C@H]1CNC(C(N)=O)C1)N[N+](=O)[O-] (single isomer, unassigned) | – | – | 97 | – | – |
| NC(=O)[C@@H]1C[C@H](NC(=O)[C@@H](N)CCC/N=C(\N)N[N+](=O)[O-])CN1 | – | – | 95 | – | – |
| N=C(NCCC[C@@H](NC(=O)[C@H]1CC(N)CN1)C(N)=O)N[N+](=O)[O-] (single isomer, unassigned; cis) | > 100 µM | – | – | < 100 | – |
| [N-]=[N+]=N[C@@H]1CN[C@@H](C(=O)C[C@@H](CCC/N=C(\N)N[N+](=O)[O-])C(N)=O)C1 | > 100 µM | – | – | < 100 | – |
| N=C(NCCC[C@@H](NC(=O)[C@H]1CC(N)CN1)C(N)=O)N[N+](=O)[O-] (single isomer, unassigned; trans) | > 100 µM | – | – | < 100 | – |
| N=C(NCCC[C@@H](N)C(=O)N1CC(N)C[C@@H]1C(N)=O)N[N+](=O)[O-] (single isomer, unassigned; cis) | > 100 µM | ~100 | – | – | – |
| N=C(NCCC[C@H](NC(=O)[C@H]1CC(N)CN1)C(N)=O)N[N+](=O)[O-] (single isomer, unassigned; trans) | > 100 µM | – | – | < 100 | – |

Source: ChEMBL document CHEMBL1137082, “Potent and selective conformationally restricted neuronal nitric oxide synthase inhibitors” (J Med Chem, 2004)
